# Experiment: Toxicity liver stage against HepG2, at 10uM
# Assay type: cell-based
# Set-up: test concentration 10 uM, cell line HepG2-A16-CD81EGFP
# Conditions: human, HepG2-A16-CD81EGFP cells; read-out: INHIBITION
# Method in brief: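 Uninfected HepG2-A16-CD81EGFP cells, 3 × 10^3 per well, 1536-well, plated on prespotted compound at 10 μM final, parasite-free screening media added to match infected plates; puromycin 10 μM positive, DMSO 0.5% negative; run in parallel with 48 h PbLuc assay at 37 °C, 5% CO2; viability by CellTiter-Glo luminescence, normalized to controls.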
row,SMILES,cytotoxicity at 10 µM [%]
1,Cc1ccc2oc([C@H]3CCN(Cc4ccccc4)C3)nc2c1,-6.75
2,O=C(NC[C@H]1OC[C@@H](NC2CCOCC2)[C@@H]1O)c1cccs1,-1.6
3,Cc1noc([C@@H]2C[C@H](NC(=O)NC3CCCCC3)CN2C)n1,3.23
4,CCNC(=O)N1C[C@@H]2OCC(=O)N(C(C)C)[C@@H]2C1,-0.155
5,O=S1(=O)c2cnccc2OC(COc2ccccc2)CN1CC1CC1 (stereo not given),-1.16
6,O=C(O)Cn1ccc(=O)c2cc(Cl)ccc21,-17.1
7,COc1ccc(CN2C[C@@H]3CN(CCO)C[C@@H]3C2=O)cc1,9.27
8,CN1CCN(C(=O)c2n[nH]c3c2CN(C2CCOC2)CC3)CC1 (stereo not given),1.52
9,O=C(c1ccc[nH]1)N1CCOCC2(C1)CN(c1ccccc1)C(=O)CO2 (stereo not given),-1.05
10,COC(=O)CCC(=O)N1CCC2(CN(Cc3ccccc3F)C2)C1,5.58
11,Cc1ccc(C(=O)N2CCC3(CCN(Cc4ccccn4)C3=O)C2)cn1 (stereo not given),-145
12,O=C(c1cnccn1)N1CCN(Cc2ccncc2)c2ncccc2C1,-2.72
13,O=C(N[C@@H]1CN(Cc2ccsc2)[C@@H]2CCCO[C@@H]21)C1CC1,-5.47
14,O=C(NCc1ccco1)[C@@]12CCO[C@@H]1CCN(CCN1CCCC1)C2,-3.47
15,Cc1c(Cc2ccccc2)c(O)nc2nc(N3CCOCC3)nn12,9.76
16,Cc1cc(-c2cc(N)c(=O)n(CC(=O)N3CCCC(C)C3)n2)c(C)o1 (stereo not given),4.62
17,CCS(=O)(=O)N1CCC(c2nc(C)c(C)c(N3CCCC3)n2)CC1,1.27
18,O=C(N1CCCC1)N1CCN(c2ccc(Cl)nn2)C(=O)C1,7.33
19,O=C(O)c1sccc1Oc1ccc(NC(=O)C2CC2)cc1,-4.77
20,CCC1CCCN(S(=O)(=O)c2cnn(C)c2)C1 (stereo not given),12.9
21,CC(OCC1CC1)C(=O)NCc1cccc(CN2CCN(C)CC2)c1 (stereo not given),0.193
22,CC(C#N)NS(=O)(=O)c1cccc(C(C)C)c1 (stereo not given),0.846

row,SMILES,cytotoxicity at 10 µM [%]
1,CS(=O)(=O)CCNC(=O)Nc1sc2ccccc2c1Cl,41.7
2,CCN(CC1CCOC1)C(=O)CCc1nc(C(C)(C)C)no1 (stereo not given),-1.26
3,Cc1nc(CC(=O)NCCNc2nccc(C(F)(F)F)n2)cs1,14.3
4,CCc1c(NCc2ccc(F)cc2)cnn1CC(C)C,3.66
5,Cc1nsc(N2CCN(CC(=O)N(C3CC3)C(C)C3CC3)CC2)n1 (stereo not given),-12.4
6,O=C(CCc1cccs1)Nc1ccnn1C1CCS(=O)(=O)C1 (stereo not given),-19.8
7,COC(C)C(=O)NS(=O)(=O)c1cccc2cc(C)cnc12 (stereo not given),-6.55
8,CC1CCCN(Cc2ccc(CNC(=O)NCc3ccncc3)cc2)C1 (stereo not given),4.64
9,CS(=O)(=O)Cc1ccc(Cl)cc1NCc1cccc(F)c1F,9.2
10,CCOCCCNC(=O)c1cc(Br)c2c(c1)OCCO2,-2.21
11,COC(=O)CCSc1nncn1-c1ccc(OC)nc1,-2.09
12,Cc1csc(CNC(=O)NCC(O)c2ccccc2)n1 (stereo not given),2.26
13,COc1ncccc1CNC(=O)CN1CCCCCC1=O,-10.4
14,Cc1ccc(CCCC(=O)N(C)CCN2CCOCC2)cc1,-2.75
15,N#CC1(NC(=O)CNCCn2cccn2)CCCCC1,-7.5
16,Cc1ncc(CN(C)C(=O)Nc2ccc(CN3CCOC3=O)cc2)s1,-2.97
17,O=S(=O)(NC(CO)Cc1c[nH]c2ccccc12)c1cncc(F)c1 (stereo not given),12
18,Cc1ccc(NS(=O)(=O)c2cnn(-c3ccccc3)c2)c(C(=O)O)c1,-3.11
19,CC(C)N(Cc1ccc(C#N)cc1)Cc1nnsc1Cl,12.6
20,COc1cc2c(cc1OC)S(=O)(=O)N(Cc1cccc(C)c1)C2=O,5.98
21,CCOc1cc(CNC(=O)c2cc(-c3ccccn3)no2)ccn1,1.63
22,Cc1nc(C2CCCC2)sc1C(N)=O,-5.03

row,SMILES,cytotoxicity at 10 µM [%]
1,Cc1cn2nc(N3CCCC3C(=O)N3CCOCC3)sc2n1 (stereo not given),-3
2,CC(C)c1cc(CNC(=O)Nc2cc(F)cc(N3CCCC3)c2)on1,1.57
3,c1ccc(Cn2cccn2)c(CNCc2cnc(N3CCCC3)nc2)c1,-5.34
4,CC(Cn1cccn1)NC(=O)N(C)Cc1cnn(C)c1 (stereo not given),-5.17
5,CCN(C(=O)c1cc(C)oc1C)C1CC1,-5.89
6,O=C(CN(CC1CCC1)CC(F)(F)F)N1CCOCC1,-13.1
7,CC(=O)NC1(C(=O)N(C)Cc2c(C)noc2C)CCCCC1,14.4
8,Cc1ccc(-c2n[nH]cc2CNCC2CCc3nnc(C)n3C2)cc1 (stereo not given),-8.35
9,Cn1cc(N2CCC(Nc3ccc4nccnc4n3)C2=O)cn1 (stereo not given),-2.47
10,N#Cc1ccc(F)c(CNC(=O)NCCC(=O)NC2CCCC2)c1,-5.95
11,CN(C)CCN(Cc1cccc(C(F)(F)F)c1)C(=O)c1cc[nH]n1,1.39
12,COc1cc(N2CCC3(CC2)CN(C)C(=O)CO3)ncn1,6.5
13,CC(O)c1cccc(N2CCC3(CCC(=O)N(CC(N)=O)C3)CC2)n1 (stereo not given),-2.55
14,O=C(c1ccc(Cn2cnnn2)cc1)N1CC[C@H](CO)[C@H](O)C1,0.529
15,CN1CCCN(C[C@@H]2CN(C(=O)N3CCOCC3)C[C@@H]2CO)CC1,-7.43
16,CCn1nc(C)c(CCNC(=O)c2cccc(NCC(=O)O)c2)c1C,15.2
17,Cc1nc2ncccn2c1C(=O)N1CCc2[nH]cnc2C1,7.94
18,CN(C)C[C@@H]1CN(C2CCN(c3ccccc3Cl)CC2)C[C@@H]1CO,-10.1
19,Cc1ocnc1C(=O)N1CCCC1c1ccc(C(=O)N2CCSCC2)s1 (stereo not given),-5.37
20,COc1cc(-c2nc(CN(CCO)CCO)c(C)o2)ccc1F,-10.2
21,Cc1ccccc1C(C(=O)NCCS(C)(=O)=O)N(C)C (stereo not given),11.2
22,O=S(=O)(NCc1ccccc1)NCc1nc(-c2ccncc2)n[nH]1,14.3

row,SMILES,cytotoxicity at 10 µM [%]
1,CC(C)CN1CCCC1c1ccc(C(=O)Nc2cc[nH]n2)s1 (stereo not given),10.3
2,COCCN(Cc1cnn(C)c1)C(=O)C1COc2c(cccc2OC)C1 (stereo not given),-11.9
3,CC(C)c1nc(C(=O)N2CCCC(N)CC2)cs1 (stereo not given),-2.56
4,CCN(C)C[C@@H]1CN(Cc2cccc(O)c2)C[C@@H]1CO,-1.13
5,CCc1nc(C)c(-c2nccn2CC2CCN(C3CCCC3)CC2)[nH]1,3.98
6,Nc1nc2c(c(N3CCC(CN4CCCC4=O)CC3)n1)CCNCC2,-3.95
7,COCCNc1nc2c(c(NCC3CCOC3)n1)CCNCC2 (stereo not given),-2.85
8,CCN(Cc1ccc(S(C)(=O)=O)cc1)Cc1nc(COC)no1,-10.8
9,O=C(C1CC(=O)N(C2CCCC2)C1)N1CCN(CCn2cccc2)CC1 (stereo not given),12.8
10,CCc1nc(C2CCCN2CC(=O)Nc2cc(C)on2)no1 (stereo not given),-3.08
11,CCc1nnc(CN2CCCCC2Cn2nc(C)nc2C)o1 (stereo not given),-2.4
12,CC1CCN(CCNC(=O)C(C)n2cncn2)CC1 (stereo not given),-9.12
13,Cc1ccoc1C(=O)NC1CCN(CC(=O)N(C)c2ccccc2)CC1,-2.93
14,CC(c1nc(C(C)(C)C)no1)N1CCN(Cc2ccco2)CC1 (stereo not given),-5.02
15,CN(C)c1cc(C(=O)N2CCCC2c2cnn(C)c2)ccn1 (stereo not given),-1.39
16,CCCN(CC)c1ccc(C(=O)N2CCCC2c2cnn(C)c2)cn1 (stereo not given),-6.75
17,CN(C)S(=O)(=O)c1ccc(CN2CCCC2c2cccs2)o1 (stereo not given),-3.31
18,Cn1cc(C2CCCN2C(=O)c2ccc(NC3CC3)nc2)cn1 (stereo not given),-14.4
19,CCc1nnc2n1CCN(CC(O)c1ccc3c(c1)OCCO3)C2 (stereo not given),-7.3
20,Cc1ccccc1OCCCC(=O)NCC1CN(C)CCO1 (stereo not given),-8.69
21,Cc1cnn(CC2CCCN2Cc2cc(C)no2)c1 (stereo not given),-1.66
22,O=C(c1cccnc1N1CCCCC1)N1CCCC(n2ccnc2)C1 (stereo not given),-14.4

row,SMILES,cytotoxicity at 10 µM [%]
1,CCCc1noc(CN2CCC(C(=O)Nc3cnn(CC)c3)CC2)n1,-0.988
2,CCOc1ncccc1CNCc1c(C(C)C)nn(C)c1N(C)C,-8.19
3,CCN(C(=O)CN(C)C(c1cccc(F)c1)c1ccccn1)C1CC1 (stereo not given),-8.65
4,Cc1ccc(CNC(=O)CN2C=Nc3ccccc3S2(=O)=O)s1,0.347
5,Cc1ccc(CC(=O)N2CSCC2C(=O)N(C)Cc2ccco2)o1 (stereo not given),-4.32
6,CC(NC(=O)c1ccc2c(c1)OCC(=O)N2)c1ccccc1F (stereo not given),-4.42
7,CC(=O)Nc1nc(C(=O)N2CCCC(c3cc(C)[nH]n3)C2)cs1 (stereo not given),-8.85
8,Cc1ccc(N2CCCN(C(=O)C(C(C)C)n3cncn3)CC2)nn1 (stereo not given),-5.99
9,O=C(c1cccc(Cn2ccnc2)c1)N1CCCC(n2ccnc2)C1 (stereo not given),-6.61
10,Cc1ccc(C(=O)N2CCN(Cc3nc(C(C)C)no3)CC2)c(=O)[nH]1,-7.67
11,Cn1cc(C2CCCN2C(=O)CCCOc2ccc(F)cc2F)cn1 (stereo not given),-7.54
12,Cc1nc(C)n(CC2CN(c3ncnc4[nH]ccc34)CCO2)n1 (stereo not given),0.433
13,N#Cc1cc(NS(=O)(=O)c2ccc(C(=O)O)cc2F)ccc1F,-10.9
14,Cc1cccc(NC(=O)NCCCn2nc3ccccn3c2=O)c1C,-6.73
15,O=C(c1cc2cc(F)ccc2[nH]1)N1CCC(Nc2cccnn2)CC1,-5.97
16,CC(c1cccc(S(N)(=O)=O)c1)N(C)CCOc1ccccc1 (stereo not given),-3.83
17,CC(C)c1nc(C2CCCN(C(=O)c3ccc4nccn4c3)C2)no1 (stereo not given),-0.0722
18,CC(Cn1cncc1-c1cnn(Cc2ccccc2)c1)N1CCCCC1 (stereo not given),6.58
19,Cc1cc(C(=O)N2CCC3(C2)CN(c2cccnc2)C(=O)CN3C)[nH]n1 (stereo not given),5.2
20,COc1ccc(CN2C[C@H]3CN(Cc4ccncc4)C(=O)[C@H]3C2)cc1,4.35
21,CSc1nccc(N2C[C@H]3CC[C@@H](C2)N(CC2CCC2)C3=O)n1,1.88
22,CC1CCCN(S(=O)(=O)NCCNC(=O)c2ncccc2O)C1 (stereo not given),3.07
